Experimental data taken from ChEMBL document CHEMBL1152619, “Synthesis and structure-activity relationships of dehydroaltenusin derivatives as selective DNA polymerase alpha inhibitors” (Bioorg Med Chem, 2009).
Calls of active or inactive are those of the source. The rule behind the calls is not given here.

What was measured:
[1] = Inhibition of calf thymus DNA polymerase alpha by [3H]dTTP incorporation assay; parameters: species or system Bos taurus
In short: (§1)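 Enzymes: pol α immunoaffinity-purified from calf thymus; pol β purified from a recombinant rat pol β expression plasmid. Template-primer was poly(dA)/oligo(dT)12–18 (A/T = 2/1) with [³H]-dTTP as substrate. Inhibitor–enzyme premix was added to standard reaction mixture and incubated for 60 min at 37 °C. Remaining activity was expressed relative to the no-inhibitor control (100%).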

[2] = Selectivity index, ratio of IC50 for rat DNA polymerase beta to IC50 for calf thymus DNA polymerase alpha
DNA polymerase beta = DNA polymerase beta (Rattus norvegicus, UniProt P06766); assay: Inhibition of rat DNA polymerase beta by [3H]dTTP incorporation assay; in short: as §1
[3] = target: Myosin light chain kinase, smooth muscle (Homo sapiens, UniProt Q15746); assay: Inhibition of MLCK
Sequence of Myosin light chain kinase, smooth muscle (Q15746 whole entry): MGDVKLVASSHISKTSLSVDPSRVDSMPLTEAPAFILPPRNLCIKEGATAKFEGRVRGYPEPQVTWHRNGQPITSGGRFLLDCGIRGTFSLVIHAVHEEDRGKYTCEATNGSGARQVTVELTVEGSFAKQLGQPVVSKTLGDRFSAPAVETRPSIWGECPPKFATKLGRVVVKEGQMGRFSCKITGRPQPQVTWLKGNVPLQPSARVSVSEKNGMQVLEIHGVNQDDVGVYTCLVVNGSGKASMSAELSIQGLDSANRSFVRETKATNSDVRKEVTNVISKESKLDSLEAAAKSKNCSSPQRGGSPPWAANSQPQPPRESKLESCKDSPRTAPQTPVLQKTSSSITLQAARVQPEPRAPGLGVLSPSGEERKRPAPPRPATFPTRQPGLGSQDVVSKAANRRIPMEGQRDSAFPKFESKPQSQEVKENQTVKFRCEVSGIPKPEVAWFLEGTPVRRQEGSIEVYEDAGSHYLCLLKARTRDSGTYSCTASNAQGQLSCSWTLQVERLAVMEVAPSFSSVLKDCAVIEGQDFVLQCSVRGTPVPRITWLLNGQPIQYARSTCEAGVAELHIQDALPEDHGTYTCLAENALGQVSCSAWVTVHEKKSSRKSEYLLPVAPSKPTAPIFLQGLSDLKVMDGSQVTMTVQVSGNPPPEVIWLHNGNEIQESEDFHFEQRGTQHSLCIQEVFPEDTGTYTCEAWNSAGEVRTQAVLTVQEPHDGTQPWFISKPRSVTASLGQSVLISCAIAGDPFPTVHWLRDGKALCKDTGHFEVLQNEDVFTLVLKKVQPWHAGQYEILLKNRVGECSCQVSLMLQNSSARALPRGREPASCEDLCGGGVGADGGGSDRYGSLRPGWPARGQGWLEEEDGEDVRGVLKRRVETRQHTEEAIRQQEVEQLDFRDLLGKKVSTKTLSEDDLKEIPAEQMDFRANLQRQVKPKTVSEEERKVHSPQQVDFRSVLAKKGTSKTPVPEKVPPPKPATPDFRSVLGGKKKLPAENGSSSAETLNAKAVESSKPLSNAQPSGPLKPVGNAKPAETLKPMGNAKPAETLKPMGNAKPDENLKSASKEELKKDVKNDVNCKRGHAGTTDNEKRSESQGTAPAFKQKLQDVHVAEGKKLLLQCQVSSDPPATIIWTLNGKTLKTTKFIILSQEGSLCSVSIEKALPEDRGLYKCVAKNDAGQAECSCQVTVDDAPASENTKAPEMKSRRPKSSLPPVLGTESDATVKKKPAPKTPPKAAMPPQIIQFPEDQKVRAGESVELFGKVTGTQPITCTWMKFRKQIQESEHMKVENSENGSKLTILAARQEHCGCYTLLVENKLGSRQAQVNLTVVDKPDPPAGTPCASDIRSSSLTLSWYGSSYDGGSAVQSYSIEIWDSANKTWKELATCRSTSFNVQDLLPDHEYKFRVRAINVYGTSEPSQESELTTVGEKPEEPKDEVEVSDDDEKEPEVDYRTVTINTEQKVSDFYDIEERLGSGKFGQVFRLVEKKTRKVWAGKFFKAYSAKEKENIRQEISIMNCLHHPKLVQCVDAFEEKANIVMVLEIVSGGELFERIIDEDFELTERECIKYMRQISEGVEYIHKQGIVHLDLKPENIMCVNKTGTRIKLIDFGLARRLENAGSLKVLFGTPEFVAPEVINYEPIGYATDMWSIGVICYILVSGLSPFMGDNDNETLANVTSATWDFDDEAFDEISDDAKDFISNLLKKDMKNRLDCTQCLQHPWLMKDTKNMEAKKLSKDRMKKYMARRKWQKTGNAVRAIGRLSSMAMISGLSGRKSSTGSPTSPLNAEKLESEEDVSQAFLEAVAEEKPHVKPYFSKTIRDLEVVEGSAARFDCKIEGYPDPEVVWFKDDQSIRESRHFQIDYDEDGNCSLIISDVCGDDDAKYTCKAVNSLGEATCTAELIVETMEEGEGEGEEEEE

Bos taurus = species: Bos taurus; assay: Inhibition of calf thymus DNA polymerase alpha assessed as complete inhibition of enzyme activity at 4 uM by [3H]dTTP incorporation assay

Row | SMILES | IC50 [1] | IC50 ([1]; read-out: IC50) | Ratio IC50 [2] | IC50 (DNA polymerase beta) | IC50 [3] | Activity (Bos taurus)
1 | CC12C=C(O)C(=O)C=C1c1cc(O)cc(O)c1C(=O)O2 (stereo not given) [DESMETHYLDEHYDROALTENUSIN] | Dose-dependent effect | 0.89 µM | 142 | 126 µM | – | –
2 | COc1cc(O)c2c(c1)C1=CC(=O)C=CC1(C)OC2=O (stereo not given) | – | > 200 µM | – | – | – | –
3 | COc1cc(O)c2c(c1)C1=CC(=O)C(O)=CC1(C)OC2=O (stereo not given) [DEHYDROALTENUSIN] | Dose-dependent effect | 0.68 µM | 94.1 | 64 µM | 0.69 µM | Active
4 | COc1cc(O)c2c(=O)oc3cc(OCc4ccccc4)c(OCc4ccccc4)cc3c2c1 | – | > 200 µM | – | – | – | –
5 | CC12C=C(O)C(=O)C=C1c1cccc(O)c1C(=O)O2 (stereo not given) | Dose-dependent effect | 0.24 µM | 371 | 89 µM | – | –
6 | COc1cc(O)c2c(=O)oc3cc(O)c(O)cc3c2c1 | – | > 200 µM | – | – | – | –
7 | CC12C=CC(=O)C=C1c1cccc(O)c1C(=O)O2 (stereo not given) | – | > 200 µM | – | – | – | –

Now from value to molecule:

Row | IC50 [1] | IC50 ([1]; read-out: IC50) | Ratio IC50 [2] | IC50 (DNA polymerase beta) | IC50 [3] | Activity (Bos taurus) | SMILES
8 | Dose-dependent effect | 0.18 µM | 194 | 35 µM | – | – | CCCOc1cc(O)c2c(c1)C1=CC(=O)C(O)=CC1(C)OC2=O (stereo not given)
9 | Dose-dependent effect | 0.06 µM | 183 | 11 µM | – | – | CCCCCCCCCCCCOc1cc(O)c2c(c1)C1=CC(=O)C(O)=CC1(C)OC2=O (stereo not given)
10 | Dose-dependent effect | 0.09 µM | 267 | 24 µM | – | – | CCCCCCOc1cc(O)c2c(c1)C1=CC(=O)C(O)=CC1(C)OC2=O (stereo not given)
